Holding throughout (assay type): functional
In one test the test system is Cavia porcellus. In words: Antihistaminic activity in Dunkin-Hartley guinea pig assessed as protection against histamine-induced bronchospasm at 10 mg/kg, po. A digest of the protocol:
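Male Dunkin Hartley guinea pigs (250–300 g), fasted 12 h, six per group, dosed orally at 10 mg/kg in 1% CMC. They were then challenged in a closed transparent cage with nebulized histamine aerosol (0.2% aqueous histamine acid chloride, 3 ml). Preconvulsion onset time was recorded, and animals stable >6 min counted as protected. Mean preconvulsion time versus control was expressed as percent protection.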

The test system of test [1] is Mus musculus. In words: Sedative-hypnotic activity in Swiss Albino mouse assessed as reduction of locomotor activity at 5 mg/kg, po after 1 hrs. Also noted: scale not given: the % may be the effect or the level left. In outline:
(§1)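 Locomotor activity was scored at 1, 2 and 3 h after dosing, and percent reduction in locomotor activity was calculated. Significance versus control was tested by Student's t test. Animals were housed at 45–55% relative humidity on a 12 h light/dark cycle, fed standard feed, and acclimatized for one week before use.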

The subject of test [2] is Mus musculus. In words: Sedative-hypnotic activity in Swiss Albino mouse assessed as reduction of locomotor activity at 5 mg/kg, po after 2 hrs. The arrangement: scale not given: the % may be the effect or the level left. A digest of the protocol: as §1
Test [3] concerns Mus musculus. In words: Sedative-hypnotic activity in Swiss Albino mouse assessed as reduction of locomotor activity at 5 mg/kg, po after 3 hrs. Also noted: scale not given: the % may be the effect or the level left. A digest of the protocol: as §1

As for `CN(C)CC[C@@H](c1ccccc1)c1ccccn1.O=C(O)/C=C\C(=O)O` [PHENIRAMINE MALEATE], the Activity in the test with Cavia porcellus worked out at 71%; in the test on Mus musculus [1], 37%; in the test with Mus musculus [2], 32%; in the test with Mus musculus [3], 22%.

Turning to `O=c1c2ccccc2n2c(CN3CCCCC3)nnc2n1Cc1ccccc1`, the Activity amounted to 73.93% in the test on Cavia porcellus, 9% in the test on Mus musculus [1], 15% in the test with Mus musculus [2] and 8% in the test on Mus musculus [3].

For `Cc1nnc2n(Cc3ccccc3)c(=O)c3ccccc3n12`, the Activity in the test on Cavia porcellus is given as 76.08%; in the test with Mus musculus [1], 6%; with Mus musculus [2], 11%; in the test on Mus musculus [3] it was 6%.

Take `O=c1c2ccccc2n2cnnc2n1Cc1ccccc1`: the Activity came out at 73.99% with Cavia porcellus, 6% in the test with Mus musculus [1], 9% in the test with Mus musculus [2] and 4% with Mus musculus [3].

With `CCc1nnc2n(Cc3ccccc3)c(=O)c3ccccc3n12`, the Activity was found to be 74.39% in the test on Cavia porcellus, 7% in the test with Mus musculus [1], 12% in the test on Mus musculus [2] and 9% in the test with Mus musculus [3].

For the molecule `CCCc1nnc2n(Cc3ccccc3)c(=O)c3ccccc3n12`, the Activity with Cavia porcellus came to 73.87%; in the test on Mus musculus [1] it was 9%; with Mus musculus [2] it was 15%; with Mus musculus [3] it was 11%.

As to `O=c1c2ccccc2n2c(CCl)nnc2n1Cc1ccccc1`, the Activity with Cavia porcellus is 72.96%; with Mus musculus [1], 5%; in the test with Mus musculus [2], 7%; in the test on Mus musculus [3], 4%.

For the molecule `O=c1c2ccccc2n2c(CN3CCNCC3)nnc2n1Cc1ccccc1`, the Activity in the test on Cavia porcellus amounted to 74.44%; in the test with Mus musculus [1], 6%; in the test on Mus musculus [2], 14%; with Mus musculus [3], 8%.

With `O=c1c2ccccc2n2c(CN3CCOCC3)nnc2n1Cc1ccccc1`, the Activity in the test on Cavia porcellus is 74.1%; in the test with Mus musculus [1], 7%; in the test on Mus musculus [2] it was 13%; in the test with Mus musculus [3], 6%.

As to `O=c1c2ccccc2n2c(CN3CCCC3)nnc2n1Cc1ccccc1`, the Activity in the test with Cavia porcellus worked out at 73.69%; in the test on Mus musculus [1] it was 8%; in the test with Mus musculus [2] it was 12%; with Mus musculus [3], 8%.

For `CN1CCN(Cc2nnc3n(Cc4ccccc4)c(=O)c4ccccc4n23)CC1`, the Activity with Cavia porcellus came to 74.83%; with Mus musculus [1] it was 8%; in the test on Mus musculus [2], 17%; in the test on Mus musculus [3] it was 7%.
